Experimental data: ChEMBL document CHEMBL1126560, “Endothelin-1 analogues substituted at both position 18 and 19: highly potent endothelin antagonists with no selectivity for either receptor subtype ETA or ETB” (J Med Chem, 1993)

Columns and labels:
[1] = target: T1, Endothelin receptor type B (Bos taurus, UniProt P28088); experiment: Tested for the competitive binding versus [125I]- ET-1 determined in bovine cerebrum membrane for Endothelin B receptor; assay type: cell membranes
T1 sequence (P28088 whole entry): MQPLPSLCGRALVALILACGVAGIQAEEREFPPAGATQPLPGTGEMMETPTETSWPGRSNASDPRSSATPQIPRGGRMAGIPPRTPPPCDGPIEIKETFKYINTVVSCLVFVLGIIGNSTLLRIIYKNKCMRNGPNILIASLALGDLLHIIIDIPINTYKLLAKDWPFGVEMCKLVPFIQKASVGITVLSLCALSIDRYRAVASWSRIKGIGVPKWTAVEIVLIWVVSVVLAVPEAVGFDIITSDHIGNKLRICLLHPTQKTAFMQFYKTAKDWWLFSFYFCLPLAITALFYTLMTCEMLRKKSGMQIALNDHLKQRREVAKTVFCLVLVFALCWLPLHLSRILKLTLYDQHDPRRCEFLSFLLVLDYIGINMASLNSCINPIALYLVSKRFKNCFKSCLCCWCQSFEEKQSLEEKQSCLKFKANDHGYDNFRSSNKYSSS
How it was run: (§1)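 Membranes (porcine cardiac ventricle at 12 μg/mL for ETA; bovine cerebrum at 150 μg/mL for ETB) in pH 7.2 Tris/EGTA/Mg acetate/0.1% BSA buffer with protease inhibitors. Incubated with 100 pM [125I]ET-1 and varied compound for 1 h at 25 °C, then filtered and counted by gamma counter. IC50 given as mean ± SEM of ≥3 determinations.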

Endothelin-1 receptor [2] = target: T2, Endothelin-1 receptor (Sus scrofa, UniProt Q29010); experiment: Tested for the competitive binding versus [125I]- ET-1 determined in porcine cardiac ventricular membrane for Endothelin A receptor; how it was run: as §1
T2 sequence (Q29010 whole entry): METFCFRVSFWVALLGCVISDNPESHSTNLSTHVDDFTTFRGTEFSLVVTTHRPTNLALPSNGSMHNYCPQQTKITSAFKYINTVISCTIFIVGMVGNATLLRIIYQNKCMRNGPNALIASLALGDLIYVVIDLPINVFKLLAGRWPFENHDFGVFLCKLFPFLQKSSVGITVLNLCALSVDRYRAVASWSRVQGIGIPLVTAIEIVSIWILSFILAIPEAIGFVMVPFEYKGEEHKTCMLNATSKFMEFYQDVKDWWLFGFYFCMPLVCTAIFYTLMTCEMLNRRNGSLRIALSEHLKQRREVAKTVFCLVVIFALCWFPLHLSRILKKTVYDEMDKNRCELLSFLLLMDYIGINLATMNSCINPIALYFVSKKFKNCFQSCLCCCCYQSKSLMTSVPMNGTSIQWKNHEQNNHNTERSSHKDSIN

Endothelin-1 receptor [3] = target: T2, Endothelin-1 receptor; experiment: ETA receptor antagonist activity was measured by inhibition of ET-1 induced vasoconstriction in isolated porcine coronary artery; assay type: functional, tissue-based; settings: read-out: pA2 (converted)
How it was run: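 Porcine right coronary artery, endothelium-denuded 2 × 5-mm helical strips in Krebs-Henseleit, 95% O2-5% CO2, 37 °C, isometric tension. Compound added 15 min before cumulative ET-1. Tension normalized to 60 mM KCl. pA2 by van Rossum's method; n in parentheses.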

[4] = target: T3, Endothelin receptor, ET-A/ET-B (Homo sapiens, UniProt P24530+P25101); experiment: (§2) Antagonism of sarafotoxin S6c-induced vasoconstriction in rabbit pulmonary artery at both ETA and ETB receptors; assay type: functional, Oryctolagus cuniculus; settings: target entry is the homologue from another species
T3 sequence (P24530 whole entry): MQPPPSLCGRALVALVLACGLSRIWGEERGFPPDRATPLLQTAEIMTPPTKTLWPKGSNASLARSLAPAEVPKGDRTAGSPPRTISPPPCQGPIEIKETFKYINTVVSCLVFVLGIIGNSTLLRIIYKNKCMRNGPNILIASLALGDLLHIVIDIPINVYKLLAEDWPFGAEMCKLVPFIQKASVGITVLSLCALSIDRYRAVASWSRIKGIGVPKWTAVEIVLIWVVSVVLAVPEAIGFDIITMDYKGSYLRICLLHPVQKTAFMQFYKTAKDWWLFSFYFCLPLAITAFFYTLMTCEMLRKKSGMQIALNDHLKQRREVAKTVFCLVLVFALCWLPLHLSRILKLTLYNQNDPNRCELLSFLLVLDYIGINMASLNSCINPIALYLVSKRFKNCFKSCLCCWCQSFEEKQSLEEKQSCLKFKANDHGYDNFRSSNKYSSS
T3 sequence (P25101 whole entry): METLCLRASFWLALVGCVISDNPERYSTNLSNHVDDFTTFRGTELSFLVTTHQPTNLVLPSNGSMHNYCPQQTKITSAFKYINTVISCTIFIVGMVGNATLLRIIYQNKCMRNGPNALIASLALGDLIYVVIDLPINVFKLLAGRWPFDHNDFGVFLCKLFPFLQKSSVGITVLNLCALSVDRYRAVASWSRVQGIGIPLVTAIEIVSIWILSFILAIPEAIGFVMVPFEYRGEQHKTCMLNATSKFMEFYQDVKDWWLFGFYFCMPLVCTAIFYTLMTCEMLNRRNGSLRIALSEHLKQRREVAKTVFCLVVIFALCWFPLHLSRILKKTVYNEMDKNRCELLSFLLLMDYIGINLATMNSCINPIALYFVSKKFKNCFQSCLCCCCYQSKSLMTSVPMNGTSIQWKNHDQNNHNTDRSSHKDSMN
How it was run: (§3)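 Rabbit pulmonary artery, endothelium-denuded 5-mm rings in Krebs-Henseleit, 95% O2-5% CO2, 37 °C, isometric tension. Compound added 15 min before cumulative sarafotoxin S6c. Tension normalized to 60 mM KCl response. Antagonism given as pA2 (van Rossum) or pD2' value; n in parentheses.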

[5] = target: Endothelin receptor, ET-A/ET-B (Homo sapiens) (UniProt P24530+P25101); experiment: as §2; assay type: functional; settings: Oryctolagus cuniculus; target entry is the homologue from another species; how it was run: as §3
[6] = target: T4, Endothelin-1 receptor (Sus scrofa) (UniProt Q29010); experiment: Tested for the ETA receptor agonist activity by measuring maximum vasoconstriction in porcine coronary artery; assay type: functional, tissue-based
T4 sequence (whole entry): T2 sequence (Q29010 whole entry)
How it was run: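 Porcine right coronary artery, endothelium-denuded helical strips in Krebs-Henseleit, 37 °C, isometric tension. Compound applied cumulatively, up to 1 μM. Maximal contraction expressed as % of 60 mM KCl-induced tension; n in parentheses.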

| SMILES | IC50 [1] | IC50 (Endothelin-1 receptor [2]) | Kb (Endothelin-1 receptor [3]) | pA2 [4] | pD2 [5] | Max vasoconstriction [6] |
| --- | --- | --- | --- | --- | --- | --- |
| CC[C@H](C)[C@H](NC(=O)[C@H](CC(C)(C)C)NC(=O)[C@@H](NC(=O)[C@H](CC(C)C)NC(=O)[C@H](Cc1c[nH]cn1)NC(=O)[C@@H]1CSSC[C@H](N)C(=O)N[C@@H](CO)C(=O)N[C@H]2CSSC[C@H](NC(=O)[C@H](CCC(=O)O)NC(=O)[C@H](CCCCN)NC(=O)[C@H](CC(=O)O)NC(=O)[C@H](CCSC)NC(=O)[C@H](CC(C)C)NC(=O)[C@H](CO)NC(=O)[C@H](CO)NC2=O)C(=O)N[C@@H](C(C)C)C(=O)N[C@@H](Cc2ccc(O)cc2)C(=O)N[C@@H](Cc2ccccc2)C(=O)N1)[C@@H](C)O)C(=O)N[C@@H](Cc1c[nH]c2ccccc12)C(=O)O | 0.25 nM | 0.7 nM | 39.8 nM | 8.4 | – | – |
| CC[C@H](C)[C@H](NC(=O)[C@H](CC(C)C)NC(=O)[C@@H](NC(=O)[C@H](CC(C)C)NC(=O)[C@H](Cc1c[nH]cn1)NC(=O)[C@@H]1CSSC[C@@H](N)C(=O)N[C@@H](CO)C(=O)N[C@@H]2CSSC[C@@H](NC(=O)[C@H](CCC(=O)O)NC(=O)[C@@H](CCCCN)NC(=O)[C@H](CC(=O)O)NC(=O)[C@@H](CCSC)NC(=O)[C@H](CC(C)C)NC(=O)[C@@H](CO)NC(=O)[C@H](CO)NC2=O)C(=O)N[C@@H](C(C)C)C(=O)N[C@H](Cc2ccc(O)cc2)C(=O)N[C@@H](Cc2ccccc2)C(=O)N1)[C@H](C)O)C(=O)N[C@@H](Cc1c[nH]c2ccccc12)C(=O)O | – | – | – | – | 8.7 | 4 |
